HCV NS3 hel inh – blocks Hepatitis C virus NS3 helicase unwinding; AID 1800; inhibition, % at 10.9 µM; NS3 helicase DNA unwinding, Cy5 molecular beacon fluorescence; actives 0.56% (n = 290,000);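 active = inhibition above the mean of all tested compounds plus 3 SD, set per campaign, cut at about 35% in these data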;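 note: 0% = DMSO wells and 100% = thioflavine S control wells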
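Assay system: hepatitis C virus NS3 helicase domain fragment enzyme. Also added: annealed dual-labelled DNA beacon duplex, ATP-started. Timing: 1 h reaction at 25 °C, ATP-initiated. Technique: Cy5 fluorescence at 0 and 60 min, beacon hairpin quenching. Evaluation: % inhibition of unwinding. Replication: one well per compound.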
PRMT1 FP inh – blocks human protein arginine methyltransferase 1; AID 652257; actives 1.3% (n = 370,000); recombinant PRMT1, activity-based probe fluorescence polarization; Q99873; inhibition, % at 2.79 µM;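 active = inhibition above about 21% made by adding two undisclosed values, limit read from the data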
Target sequence (Q99873 whole entry, looked up): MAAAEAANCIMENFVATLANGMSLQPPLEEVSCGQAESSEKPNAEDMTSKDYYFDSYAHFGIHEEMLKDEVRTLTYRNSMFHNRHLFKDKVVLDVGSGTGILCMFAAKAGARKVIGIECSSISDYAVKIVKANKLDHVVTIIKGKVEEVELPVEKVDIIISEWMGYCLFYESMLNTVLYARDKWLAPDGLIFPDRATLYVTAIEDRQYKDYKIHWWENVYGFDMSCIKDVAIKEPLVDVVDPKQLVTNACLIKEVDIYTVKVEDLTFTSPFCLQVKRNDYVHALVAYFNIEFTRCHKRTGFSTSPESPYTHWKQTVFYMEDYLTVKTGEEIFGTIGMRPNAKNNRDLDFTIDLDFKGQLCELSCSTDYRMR
core dimer inh – HCV core protein dimerization inhibition; AID 1899; actives 0.33% (n = 300,000); inhibition, % at 5 µM; TR-FRET GST/Flag-core106 dimerization, 1536-well;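 active = inhibition above the mean of all tested compounds plus 3 SD, set per screening campaign, cut at about 45% in these data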
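Material: Tagged HCV core106 pair (GST and Flag) | Amount: GST-core106 13.5 nM, Flag-core106 17 nM | Medium: KF-containing HEPES buffer, pH 7.45, DTT, CHAPS, BSA | Reagent: Eu donor and XL665 acceptor anti-tag antibodies | Schedule: 4 h at 22.5 °C | Technique: Time-resolved FRET, ex 340 nm, em 617 and 671 nm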
ABHD5-PLIN5 inh – blocks binding of human ABHD5 to perilipin-5; Q00G26+Q8WTS1; Split G. princeps luciferase complementation, luminescence, 4 h; inhibition, % at 4 µM; actives 0.78% (n = 360,000);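 active = inhibition above the mean inhibition across every tested compound plus 3 SD, cut at about 22% in these data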;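 note: 0% = DMSO only wells and the 100% control is not disclosed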
APOBEC3G inh – APOBEC3G (human) deaminase inhibition. Q9HC16. recombinant A3G, ssDNA deamination FAM/TAMRA fluorescence. inhibition, % at 20 µM. actives 0.28% (n = 330,000);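 active = inhibition of at least 40% at 20 µM, with no more than 30% in the related APOBEC3A deaminase screen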;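 note: plate controls were DMSO wells with A3G for no effect and wells lacking A3G enzyme for full effect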
APOBEC3A inh – blocks human APOBEC3A ssDNA deamination | actives 0.41% (n = 330,000) | inhibition, % at 20 µM | P31941 | recombinant A3A, FAM/TAMRA ssDNA deamination fluorescence;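 active = at least 40% inhibition at 20 µM here, with at most 30% in a related deaminase screen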;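 note: plate controls were A3A with DMSO for no effect and wells lacking A3A enzyme for full effect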
Target sequence (P31941 whole entry, looked up): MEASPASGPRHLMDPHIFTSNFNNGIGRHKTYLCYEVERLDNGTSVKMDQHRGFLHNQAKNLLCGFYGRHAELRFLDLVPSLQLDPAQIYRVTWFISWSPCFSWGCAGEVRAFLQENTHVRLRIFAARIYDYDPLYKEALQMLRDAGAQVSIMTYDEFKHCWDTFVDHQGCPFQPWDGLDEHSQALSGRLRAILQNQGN
NS3 helicase cf – HCV NS3 helicase inhibition, confirmation assay; shares compounds with HCV NS3 hel inh; actives 31% (n = 1,600); inhibition, % at 10.9 µM; NS3 helicase DNA unwinding, Cy5 molecular beacon fluorescence;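 active = inhibition above the mean of all tested compounds plus 3 SD, cutoff set per campaign, cut at about 36% in these data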
FID counter trip – intercalator displacement, NS3 helicase counter-screen; shares compounds with HCV NS3 hel inh; DNA fluorescent intercalator displacement, fluorescence; inhibition, % at 7.9 µM; actives 4% (n = 1,600); AID 1945; in the data active = inhibition above about 37%;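 note: 0% = vehicle and 100% = reference compound; higher means more displacement of ethidium bromide from the DNA hairpin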
DNA FID DR – counter-screen for HCV NS3 helicase inhibitors: DNA intercalator displacement dose response; shares compounds with HCV NS3 hel inh; fluorescent intercalator displacement from DNA, fluorescence; IC50, µM; 120 tested, under 10 active; AID 2172
APOBEC3A confirm – confirmation of human APOBEC3A DNA deaminase inhibitors; recombinant A3A, ssDNA deaminase UDG fluorescence assay; inhibition, % at 20 µM; AID 493151; shares compounds with APOBEC3A inh; actives 63% (n = 1,400);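 active = inhibition reaching a set limit, 80% of the first screen's cutoff, at 20 µM in any replicate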;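 note: plate controls were DMSO wells with A3A for no effect and wells lacking A3A enzyme for full effect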
UDG A3A counter – counter-screen for APOBEC3A inhibitors: UDG | shares compounds with APOBEC3A inh | UDG counterscreen, FAM/TAMRA uracil oligo fluorescence | inhibition, % at 20 µM | 1,000 tested, under 10 active | AID 504714
ABHD5 PLIN5 conf – confirmation of human ABHD5-PLIN5 interaction inhibitors | shares compounds with ABHD5-PLIN5 inh | biochemical ABHD5-PLIN5 interaction, luminescence | inhibition, % at 4 µM | actives 67% (n = 2,200); in the data active = inhibition above about 23%;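 note: 0% = DMSO vehicle wells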
HNF4 split-luc – counter-screen for ABHD5-PLIN5 inhibitors: HNF4 split-luciferase. shares compounds with ABHD5-PLIN5 inh. HNF4 dimerization, luminescence, biochemical. inhibition, % at 4 µM. actives 77% (n = 2,200). AID 651674;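 active = mean inhibition across replicate wells exceeding the computed hit threshold, cut at about 13% in these data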;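 note: light from luciferase halves that rejoin when HNF4 fusion proteins dimerize; 0% = DMSO only wells and the 100% control is not given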
PRMT1 confirm – PRMT1 (human) inhibition, FP confirmation; shares compounds with PRMT1 FP inh; recombinant His-PRMT1, activity-based probe fluorescence polarization; inhibition, % at 2.79 µM; actives 42% (n = 3,300); AID 687036;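 active = mean inhibition across replicates above the hit cutoff derived for the earlier primary screen, cut at about 22% in these data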
* = called active by the depositor; i = inactive; / = no result shown. A selection: hits, their analogues and other compounds. The true share with any hit is near 2.9%. Unless noted, the rule behind the calls is not given here.

SMILES	HCV NS3 hel inh	PRMT1 FP inh	core dimer inh	ABHD5-PLIN5 inh	APOBEC3G inh	APOBEC3A inh	APOBEC3A confirm	UDG A3A counter	others
N#C/C(=C\c1ccc(Cl)c([N+](=O)[O-])c1)c1ccccn1	-1	-6	-1	7	-9	-2	/	/
O=C(O)c1ccc2c(c1)C1C=CCC1C(c1cc3c(cc1Br)OCO3)N2 (stereo not drawn)	20	-6	14	1	-8	-1	/	/
O=[N+]([O-])c1ccc(CN2CCN(c3ccccc3Cl)CC2)o1	1	0	7	5	3	54*	0	/
O=C(CSc1ccc(-c2ccco2)nn1)c1cccc([N+](=O)[O-])c1	38*	31*	65*	2	29	22	/	/	NS3 helicase cf=-9;FID counter trip=16;PRMT1 confirm=4
CCOC(=O)/C(C(C)=O)=C1\OC(=O)c2ccccc21	44*	0	-3	1	-4	-2	/	/	NS3 helicase cf=-7;FID counter trip=7
CCCCCOc1ccc(/C=c2\sc3nc(=O)c(-c4ccccc4)nn3c2=O)cc1OC	43*	3	2	1	-3	0	/	/	NS3 helicase cf=72*;FID counter trip=-20;DNA FID DR=>79
N=C1/C(=C/c2ccc(-c3cccc(C(=O)O)c3)o2)C(=O)N=C2SC(CC(=O)N3CCOCC3)=NN12	17	10	-15	9	55	84	/	/
Cc1ccc(-c2csc(N/N=C/c3ccco3)n2)cc1	46*	13	2	-7	-3	-2	/	/	NS3 helicase cf=-11;FID counter trip=13
Cc1ccc(NC2=NCCC2)cc1Cl	3	-4	-6	-2	-1	-2	/	/
O=C(COC(=O)c1c2c(nc3ccccc13)/C(=C/c1ccco1)CC2)NC1CCCC1	36*	35*	/	9	/	/	/	/	NS3 helicase cf=96*;FID counter trip=15;DNA FID DR=>79;PRMT1 confirm=28*
Cc1ccc(/C=C/C(=O)Nc2cccc(S(=O)(=O)N3CCOCC3)c2)o1	48*	36*	21	12	-8	5	/	/	NS3 helicase cf=-1;FID counter trip=18;PRMT1 confirm=5
CC(=O)OCCCNc1cc(SCc2ccco2)c2nonc2c1[N+](=O)[O-]	41*	54*	36	3	63	72	/	/	NS3 helicase cf=31;FID counter trip=27;PRMT1 confirm=14
COc1ccc(C(C(=O)NC2CCCCC2)N(Cc2cccnc2)C(=O)c2snc(C(N)=O)c2N)cc1 (stereo not drawn)	0	1	0	9	-5	0	/	/
C[N+]1=C2CCCCCN2C(O)(c2ccccc2)C1 (stereo not drawn)	-1	1	4	-4	19	69*	72*	0
CCOC(=O)Cc1cc(=O)n2[nH]cc(-c3ccc(Cl)cc3)c2n1	64*	1	4	4	0	-2	/	/	NS3 helicase cf=84*;FID counter trip=13
Cc1ccc(/C=C/C(=O)c2ccccc2O)cc1	-10	3	-1	21	3	2	/	/
Cc1ccc(S(=O)(=O)Nc2nc3ccccc3nc2NCc2ccco2)cc1	36*	33*	2	25*	1	-1	/	/	NS3 helicase cf=40*;FID counter trip=-1;PRMT1 confirm=9
COCCNCc1ccccc1[N+](=O)[O-]	/	2	-5	3	-4	2	/	/
CCC1Cc2c(nc(N)c3c(N)nc(N4CCOCC4)c(C#N)c23)O1 (stereo not drawn)	-7	1	-3	0	-6	-1	/	/
C[C@@H]1COc2cc(N3CCSCC3)ccc2S(=O)(=O)N1C	/	1	/	/	/	/	/	/
O=c1[nH][nH]c2c(N=Cc3ccccc3O)ccc(F)c12	53*	/	/	-5	/	/	/	/	NS3 helicase cf=18;FID counter trip=24
O=C(Cn1c2[n+](c3ccc(C(F)(F)F)cc31)CCCCC2)Nc1ccc(Br)cc1	-74	/	-4	96*	13	47*	14*	-3
O=C(CSc1ccccn1)N1CCN(c2ccccc2)CC1	3	/	-14	3	-5	-10	/	/
CC1(C#CC[N+]2(C)CCCCC2)CCC2C(O1)c1ccccc1OC2(C)C (stereo not drawn)	-9	-4	-5	0	21	75*	61*	1
COc1ccc(S[C@]2(C(=O)N3CCN(c4ncccn4)CC3)CC(=O)N(c3ccc(C#N)cc3)[C@@H]2c2ccc(OC)cc2)cc1	/	4	/	/	/	/	/	/
SMILES	HCV NS3 hel inh	PRMT1 FP inh	core dimer inh	ABHD5-PLIN5 inh	APOBEC3G inh	APOBEC3A inh	APOBEC3A confirm	UDG A3A counter	others
O=C1S/C(=C\C=C\c2ccco2)C(=O)N1c1ccc(O)cc1	129*	31*	51*	49*	56	68	/	/	NS3 helicase cf=-2;FID counter trip=11;ABHD5 PLIN5 conf=33*;HNF4 split-luc=49*;PRMT1 confirm=4
COC(=O)[C@]1(C)CCC[C@@]2(C)C3CC[C@@]4(C)C[C@]3(CCC21)CC(=O)N4 (stereo partly drawn)	/	-3	/	-6	-12	-3	/	/
S=C(NCC1CCCO1)N1CCN(c2ccccc2)CC1 (stereo not drawn)	-9	-2	-4	-2	-2	1	/	/
CCN1CCN(c2ccc(S(=O)(=O)N3CCCCC3)cc2NC(=O)c2ccc(OC(F)F)cc2)CC1	/	-1	0	0	5	47*	54*	2
CCC(=O)Nc1ccc(C(=O)OCc2ccccc2)cc1	-7	1	-1	5	3	3	/	/
CC(=O)/C(C[N+]1(C)CCCCC1)=N\O	-1	2	-1	5	21	41*	82*	5
Nc1[nH]n2c(=O)cc(-c3ccccc3)nc2c1N=Nc1ccc(S(N)(=O)=O)cc1	2	6	-27	3	0	1	/	/
O=C1S/C(=C\C=C\c2ccco2)C(=O)N1c1ccccc1	49*	40*	30	37*	7	17	/	/	NS3 helicase cf=45*;FID counter trip=34;ABHD5 PLIN5 conf=28*;HNF4 split-luc=36*;PRMT1 confirm=9
O=C(CCCSc1ccccc1)Nc1nc(-c2ccco2)c(-c2ccco2)s1	92*	44*	7	21	/	/	/	/	NS3 helicase cf=69*;FID counter trip=18;DNA FID DR=i;PRMT1 confirm=2
O=c1[nH]cnc2c1ncn2[C@@H]1C[C@@H](O)[C@H](CO)O1	-30	3	0	-5	-7	0	/	/

Screening results as filed in PubChem.
